A selection: hits, their analogues and other compounds. The true share with any hit is near 3.7%.
CHO parental Ca: counter-screen for OX1R antagonists: effect in parental CHO cells; AID 463079; inhibition, % at 5.6 µM; 0.63% of 330,000 active; parental CHO-K1, ATP-induced calcium, Fluo-8 fluorescence;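 active = inhibition above that plate's mean sample inhibition plus 3 SD, cut at about 26% in these data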;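 note: 0% = ATP-challenged DMSO wells and 100% = DMSO wells without ATP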
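Test system: parental CHO cells; detection: calcium-sensitive Fluo-8 fluorescence; evaluation: percent inhibition of calcium signal; also added: ATP as calcium-mobilizing challenge; repeats: one well per compound; control set: ATP-challenged DMSO wells low, unchallenged DMSO wells high; compound: single nominal dose of 5.6 µM per compound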
OX1R antag-1: antagonists of human orexin 1 receptor; O43613; CHO/OX1R cells, Fluo-8 calcium fluorescence, orexin A; inhibition, % at 5 µM; 0.43% of 330,000 active;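 active = inhibition above its plate's threshold, mean inhibition of all tested compounds on the plate plus 3 SD, cut at about 37% in these data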;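 note: 0% = orexin A challenge wells and 100% = SB-334867-A antagonist wells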
PGE2 EP2 inh: EP2 receptor (human) inhibition; P43116; C6 glioma cells expressing human EP2, cAMP TR-FRET; cells stimulated with saturating PGE2; inhibition, % at 25 µM; 0.52% of 260,000 active;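 active = percent inhibition above 40 after rounding to a whole number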;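 note: rat C6 glioma host cells with rolipram phosphodiesterase inhibitor present; the protocol text gives 20 µM as final concentration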
GPR7 antag: human neuropeptides B/W receptor 1 antagonism | inhibition, % at 4.4 µM | AID 1861 | 1.1% of 290,000 active | P48145 | GPR7-expressing cells, fluorescence antagonist assay; in the data active = inhibition above about 16%, passing the limit was not always enough;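 note: cells stimulated with the agonist NPW; 0% = agonist with vehicle and 100% = vehicle without agonist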
Target sequence (P48145 whole entry, looked up): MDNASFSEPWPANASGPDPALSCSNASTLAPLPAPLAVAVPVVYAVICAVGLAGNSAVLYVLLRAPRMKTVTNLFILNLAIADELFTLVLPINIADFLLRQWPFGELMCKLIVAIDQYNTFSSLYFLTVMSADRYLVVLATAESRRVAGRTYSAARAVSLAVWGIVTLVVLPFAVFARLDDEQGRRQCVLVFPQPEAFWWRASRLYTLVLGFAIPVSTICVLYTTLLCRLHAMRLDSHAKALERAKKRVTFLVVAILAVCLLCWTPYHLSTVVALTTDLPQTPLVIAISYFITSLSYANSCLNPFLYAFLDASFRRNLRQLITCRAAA
EP2 modulator: modulators of human EP2 prostaglandin E2 receptor; EP2-expressing cells, cAMP HTRF FRET, PGE2 co-stimulation; induction, % at 25 µM; 0.83% of 260,000 active;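 active = compounds whose cAMP rise, as percent of the full-agonist control response, exceeds 60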;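 note: rat C6 glioma line stably carrying human EP2 under a CMV promoter; the protocol text gives 20 µM as final concentration; 100% = response of wells given 1 µM PGE2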
OX1R antag-2: antagonists of human orexin 1 receptor (OX1R); 1.8% of 330,000 active; AID 485270; inhibition, % at 6.6 µM; OX1R-expressing cells, FRET antagonist read-out; in the data active = inhibition mostly above about 38%, no sharp cut-off; inactive = mostly below about 40%;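 note: 0% = agonist challenge alone and 100% = reference antagonist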
An asterisk follows results filed as active; · = no result given.

SMILES	CHO parental Ca	OX1R antag-1	PGE2 EP2 inh	GPR7 antag	EP2 modulator	OX1R antag-2
CC(C)(C)C(=O)NCC12C=CC(O1)C1C(=O)N(c3ccccc3)C(=O)C12 (centres undefined)	-11	-19	4	-11	22	2
Cc1cccc2cc(CN(Cc3ccc4c(c3)OCO4)Cc3nnnn3C3CCCCC3)c(=O)[nH]c12	·	·	14	·	68*	·
CC1CCN(C(=O)C(C)Sc2nc(-c3ccccc3)cc(C(F)(F)F)n2)CC1 (centres undefined)	30*	-30	4	1	18	11
CC1CCCCN1Cc1ccc(N)cc1 (centres undefined)	-3	-1	4	2	5	6
CCOc1ccc(NC(=O)C(Cc2ccccc2)NC(=O)C2CCCCC2)cc1 (centres undefined)	-20	-19	2	-11	21	6
Cc1cc(-c2ccc(C)c(S(=O)(=O)NCCCN3CCN(c4ccccc4F)CC3)c2)on1	61*	67*	·	21	·	40
CCN1CCN(C(=O)c2ccc(OCC(=O)Nc3ccc(F)cc3)c(OC)c2)CC1	-18	-27	5	4	-28	8
Cc1nc2ccccn2c1C(=O)NCCN1CCOCC1	·	·	8	·	22	·
OC1(c2ccccc2F)CCN(Cc2ccc(N3CCCC3)c(F)c2)CC1	·	·	8	·	-64	·
CC(=O)NS(=O)(=O)c1ccc2c(c1)C(=O)c1cc(S(=O)(=O)NC(C)=O)ccc1-2	-10	-13	·	12	·	58*
C=CCN(c1ccccc1)S(=O)(=O)c1cccc(C(=O)NCC(c2cccs2)N2CCOCC2)c1 (centres undefined)	-34	4	·	·	·	39*
CC(=O)N1CCN(c2ccc(NC(=O)c3cccc(Cl)c3Cl)cc2)CC1	-1	-7	10	4	-29	23
CC(C)CCC(C(=O)NC(C)c1ccccc1)C(=O)NC(C)c1ccccc1 (centres undefined)	-22	14	·	-12	·	43*
CCC(=O)Nc1cc(Cl)ccc1N1CCN(C(=O)CC)CC1	-20	-24	14	-7	11	8
CN(C1=C(NC(=O)c2ccccc2)C(=O)c2ccccc2C1=O)C1CCS(=O)(=O)C1 (centres undefined)	-10	-19	44*	-4	-59	85*
CN=c1nc(-c2ccccc2)n(-c2ccccc2)s1	-23	-27	16	·	-11	12
CC(C1CC1)N(Cc1ccccc1)C(=O)NC(=O)c1cccc(F)c1 (centres undefined)	-3	-11	7	-13	28	28
Fc1ccc(-c2csc3ncnc(N4CCc5ccccc5C4)c23)cc1	-25	-16	6	-13	64*	38
CCN(CC)C(=O)C(Oc1ccc(S(=O)(=O)N2CCCC2)cc1[N+](=O)[O-])c1ccccc1 (centres undefined)	0	6	·	-9	·	63*
Cc1ccc(NC(=O)CN(C)S(=O)(=O)c2cccc3cccnc23)cc1C	-10	-20	·	-3	·	39*
CCN(c1cccc(C)c1)S(=O)(=O)c1ccc2c(c1)oc(=O)n2C	-13	-22	·	14	·	9
O=C1C=C(c2cccc(OCc3ccccc3)c2)C[C@@H](c2ccc3c(c2)OCO3)C1	-6	-6	·	·	·	10
CC1CCN(CCNC(=O)C2CCCN(S(=O)(=O)c3cccc4nonc34)C2)CC1 (centres undefined)	0	-19	16	9	-5	70*
O=C1c2ccccc2C(=O)C1c1ccc2ccccc2n1	-6	-19	4	1	7	51*
O=C(Nc1ccc(Br)c(C(F)(F)F)c1)c1ccc(C(F)(F)F)cc1	40*	60*	11	19	-45	62*
SMILES	CHO parental Ca	OX1R antag-1	PGE2 EP2 inh	GPR7 antag	EP2 modulator	OX1R antag-2
COc1cccc2c(=O)c3ccccc3oc12	-7	-9	7	-4	-14	62*
CCNC(=S)N(CCc1c(C)[nH]c2ccc(OC)cc12)Cc1cccnc1	-11	-23	·	-8	·	-5
CCOc1cc(/C=C2\C(=O)NN(c3ccccc3)C2=O)cc([N+](=O)[O-])c1O	-6	-8	14	-3	24	11
O=[N+]([O-])c1ccc(O)c(/C=N/n2c(CO)nc3ccccc32)c1	15	-4	7	-21	-29	2
CCCCCOc1ccc(C(=O)OC(C)C(=O)NCc2ccco2)cc1 (centres undefined)	-24	-30	·	-7	·	27
O=C(NCCCN1CCOCC1)c1onc(CSc2nc3ccccc3[nH]2)c1C(=O)NCCCN1CCOCC1	4	-16	·	-17	·	7
C=CC(COCc1ccccc1)N(C(=O)OC(C)(C)C)S(=O)(=O)c1ccccc1Br (centres undefined)	-10	-7	2	·	24	38
COc1ccc2cc(C(=O)/C=C/c3cc(OC)c(OC)c(OC)c3)ccc2c1	-19	24	·	14	·	70*
Cc1cc(C)nc(N/N=C/c2cccc3ccccc23)n1	0	8	7	1	2	17
O=C(O)/C=C/c1ccc(-c2cccc(C(F)(F)F)c2)o1	-5	-5	4	-13	-11	10
COc1ccc2nc(NC(=O)c3ccc4ncsc4c3)sc2c1	-16	-31	14	-13	-27	57*
CCOC(=O)c1cc2sccc2n1Cc1ccccc1	-34	-27	6	-3	63*	0
COc1cccc(OC)c1C(=O)Nc1cccc(S(=O)(=O)Nc2ccccc2Cl)c1	-20	-2	·	·	·	17
CCc1cccc(C)c1NC(=O)CN(C)Cc1ccc(Br)cc1	40*	9	6	3	-12	21
COc1ccc(S(=O)(=O)N2CCN(Cc3c[nH]c4ccccc34)CC2)cc1	-12	-14	6	3	-34	4
O=C(OC(c1ccccc1)c1nccc2ccccc12)c1cc([N+](=O)[O-])cc([N+](=O)[O-])c1 (centres undefined)	-30	-45	4	-2	33	62*
O=C(N/N=C/c1c(O)ccc2ccccc12)c1ccc[n+](CCO)c1	0	-6	10	-1	-4	57*
CN(Cc1ccccc1)C(=O)COC(=O)c1cc2ccccc2oc1=O	-20	-16	·	·	·	28*
Cc1ccc(C)c(S(=O)(=O)N2CCCCC2CCNC(=O)C(=O)NCCc2ccco2)c1 (centres undefined)	-29	-2	·	·	·	55*
CC(=O)N1CCC2(CC1)C/C(=N\NC(=S)Nc1ccc(C)cc1)c1cc(O)ccc1O2	-16	-25	5	-1	-73	10
